Key:
[1] = target: Human immunodeficiency virus type 1 reverse transcriptase (Human immunodeficiency virus 1) (UniProt Q72547); assay: Concentration which reduced the cytopathic effect of HIV-1 in MT-4 infected cells; type: functional, cell-based
Outline: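 MT4 cells at 2 × 10⁵ cells/mL in RPMI 1640 with 10% FCS, penicillin and streptomycin (2 × 10⁴ cells/well). Compounds added from DMSO stocks diluted in medium (final DMSO ≤1%), then HIV-1 IIIB at 10 TCID₅₀/well. After 6 days in CO₂, surviving cells read by XTT. ED₅₀ is the concentration reducing virus cytopathic effect, mean of at least two experiments.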

[2] = target: Human immunodeficiency virus type 1 reverse transcriptase (Human immunodeficiency virus 1, UniProt Q72547); assay: Inhibition of HIV-1 reverse transcriptase using rCdG as template and dGTP as substrate
[3] = Concentration which reduced the viability of the uninfected MT-4 cells to 50% compared to untreated control cells; conditions: MT4

Structure (SMILES)	ED50 [1] [nM]	IC50 [2] [nM]	CD50 [3] [µM]
S=C(NCCc1ccccc1Cl)Nc1nccs1	400	600	100
CCCCc1csc(NC(=S)NCCc2ccccc2)n1	1300	2500	313
FC(F)(F)c1csc(NC(=S)NCCc2ccccc2)n1	500	550	9
S=C(NCCc1ccccn1)Nc1nccs1	1300	200	76
CN(/C(S)=N/CCc1ccccc1)c1nccs1	10000	1500	65
S=C(NCCc1cccc(Oc2ccccc2)c1)Nc1nccs1	2800	1100	14
CC(C)c1csc(NC(=S)NCCc2ccccc2)n1	1300	200	> 330
S=C(NCCc1ccccc1)Nc1cnccn1	> 10000	3900	> 390
CCOc1cccc(F)c1CCNC(=S)Nc1nccs1	200	10	37
Cc1cn([C@H]2C[C@H](N=[N+]=[N-])[C@@H](CO)O2)c(=O)[nH]c1=O	7	–	–
CCOc1cccc(CCNC(=S)Nc2nccs2)c1	150	60	91
CCCCCCOc1cccc(CC/N=C(\S)Nc2nccs2)c1	> 10000	> 10000	8
S=C(NCCc1ccncc1)Nc1nccs1	> 10000	> 10000	113
O=C(O)c1csc(/N=C(\S)NCCc2ccccc2)n1	> 10000	> 10000	> 325
Fc1cccc(F)c1CC/N=C(\S)Nc1ccc(Br)cn1	10	–	67
CCOc1cccc(F)c1CCNC(=S)Nc1ccc(Br)cn1	20	6	50
Fc1cccc(Cl)c1CCNC(=S)Nc1nccs1	50	6	111
CC(CNC(=S)Nc1nccs1)c1ccccc1 (stereo not drawn)	–	450	–

Structure (SMILES)	ED50 [1] [nM]	IC50 [2] [nM]	CD50 [3] [µM]
Fc1cccc(F)c1CCNC(=S)Nc1nccs1	20	10	33
S=C(NCCc1ccccc1)Nc1nncs1	5300	1900	–
Fc1cccc(F)c1CCNC(=S)Nc1ccc(Br)cn1	–	1	–
Cc1ccccc1CCNC(=S)Nc1nccs1	950	80	72
S=C(NCCc1ccco1)Nc1nccs1	5200	650	89
S=C(NCCc1ccccc1)Nc1nccs1	1300	900	–
S=C(NCCc1cccnc1)Nc1nccs1	6400	> 10000	83
N#Cc1csc(NC(=S)NCCc2c(F)cccc2F)n1	30	6	10
Cc1ccc(NC(=S)NCCc2ccccc2)nc1	150	30	–
CCCc1csc(NC(=S)NCCc2ccccc2)n1	1600	350	> 330
CCOc1cccc(F)c1CCNC(=S)Nc1ccc(C)cn1	200	4.5	60
Cc1ccc(NC(=S)NCCc2c(F)cccc2F)nc1	10	3	> 325
CC(C)Oc1cccc(CCNC(=S)Nc2nccs2)c1	400	400	16
S=C(NCCc1ccccc1)Nc1nc2ccccc2s1	1100	200	–
S=C(NCCc1ccccc1)Nc1ncc(Cl)s1	2700	2400	15
CCCOc1cccc(CCNC(=S)Nc2nccs2)c1	2200	200	75
S=C(NCCc1ccccc1)Nc1ccc(Br)cn1	50	15	–

Source: ChEMBL document CHEMBL1128592, “Phenethylthiazolethiourea (PETT) compounds, a new class of HIV-1 reverse transcriptase inhibitors. 1. Synthesis and basic structure-activity relationship studies of PETT analogs” (J Med Chem, 1995)
